ChEMBL document CHEMBL1671617, “Correlation of antimicrobial resistance with beta-lactamases, the OmpA-like porin, and efflux pumps in clinical isolates of Acinetobacter baumannii endemic to New York City” (2008)
Values after ≈ are worked out from the molar mass of the structure shown.

Assays:
Type in all cases: functional
Acinetobacter baumannii [1] = test: Antimicrobial activity against ISAba1 linked with the blaOXA-51-type beta-lactamase harboring Acinetobacter baumannii zeta clonal group isolate 20 expressing ampC, ompA, adeB, adeM, aacC2 by agar dilution method
In short: (§1)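 MICs were determined by agar dilution on Mueller-Hinton agar against multidrug-resistant clinical A. baumannii isolates from endemic regional ribotypes, with species confirmed by ribotyping. Selected agents were also tested with and without the efflux inhibitor NMP, fixed at 100 μg/ml in the agar. Meropenem was tested with and without clavulanic acid at 4 μg/ml. A fourfold or greater MIC drop with the additive was scored as significant.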

Acinetobacter baumannii [2] = test: Antimicrobial activity against ISAba1 linked with the blaOXA-51-type beta-lactamase harboring Acinetobacter baumannii zeta clonal group isolate 24 expressing ampC, ompA, adeB, adeM, aadA1, aacA4, aacC2, blaSHV-5 by agar dilution method; in short: as §1
Acinetobacter baumannii [3] = test: Antimicrobial activity against ISAba1 linked with the blaOXA-51-type beta-lactamase harboring Acinetobacter baumannii zeta clonal group isolate 19 expressing ampC, ompA, adeB, adeM, aacC2 by agar dilution method; in short: as §1
Acinetobacter baumannii [4] = test: Antimicrobial activity against ISAba1 linked with the blaOXA-51-type beta-lactamase harboring Acinetobacter baumannii alpha clonal group isolate 7 expressing ampC, ompA, adeB, adeM, blaSHV-5 by agar dilution method; in short: as §1
Acinetobacter baumannii [5] = test: Antimicrobial activity against Acinetobacter baumannii alpha clonal group isolate 5 expressing ampC, ompA, adeB, adeM, aacC1, aadA1 by agar dilution method; in short: as §1
Acinetobacter baumannii [6] = test: Antimicrobial activity against ISAba1 linked with the blaOXA-51-type beta-lactamase harboring Acinetobacter baumannii lambda clonal group isolate 29 expressing ampC, ompA, adeM, aadB, aadA1 by agar dilution method; in short: as §1
Acinetobacter baumannii [7] = test: Antimicrobial activity against Acinetobacter baumannii nu clonal group isolate 34 expressing ampC, ompA, adeB, adeM by agar dilution method; in short: as §1
Acinetobacter baumannii [8] = test: Antimicrobial activity against ISAba1 linked with the blaOXA-51-type beta-lactamase harboring Acinetobacter baumannii beta clonal group isolate 14 expressing ompA, adeB, adeM, aacA4, blaSHV-5 by agar dilution method; in short: as §1
Acinetobacter baumannii [9] = test: Antimicrobial activity against Acinetobacter baumannii eta clonal group isolate 36 expressing ampC, ompA, adeB, adeM by agar dilution method; in short: as §1
Acinetobacter baumannii [10] = test: Antimicrobial activity against ISAba1 linked with the blaOXA-51-type beta-lactamase harboring Acinetobacter baumannii beta clonal group isolate 17 expressing ompA, adeB, adeM, aacA4, blaSHV-5 by agar dilution method; in short: as §1
Acinetobacter baumannii [11] = test: Antimicrobial activity against Acinetobacter baumannii unique clonal group isolate 39 expressing ampC, ompA, adeM by agar dilution method
In short: (§2)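 Clinical multidrug-resistant A. baumannii isolates from endemic NYC ribotypes, with species identity confirmed by ribotyping. MICs were determined by agar dilution on Mueller-Hinton agar; tobramycin was tested by this method. Agar dilution was also run for selected agents with and without the efflux inhibitor NMP, added to the agar at a fixed 100 μg/ml.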

Acinetobacter baumannii [12] = test: Antimicrobial activity against Acinetobacter baumannii nu clonal group isolate 33 expressing ampC, ompA, adeB, adeM by agar dilution method; in short: as §1
Acinetobacter baumannii [13] = test: Antimicrobial activity against Acinetobacter baumannii lambda clonal group isolate 27 expressing ampC, ompA, adeB, adeM, aadB, aadA1 by agar dilution method; in short: as §1
Acinetobacter baumannii [14] = test: Antimicrobial activity against ISAba1 linked with the blaOXA-51-type beta-lactamase harboring Acinetobacter baumannii beta clonal group isolate 18 expressing ompA, adeB, adeM, aacA4, blaSHV-5 by agar dilution method; in short: as §1
Acinetobacter baumannii [15] = test: Antimicrobial activity against ISAba1 linked with the blaOXA-51-type beta-lactamase harboring Acinetobacter baumannii beta clonal group isolate 10 expressing ompA, adeB, adeM, aacA4, blaSHV-5 by agar dilution method; in short: as §1
Acinetobacter baumannii [16] = test: Antimicrobial activity against ISAba1 linked with the blaOXA-51-type beta-lactamase harboring Acinetobacter baumannii alpha clonal group isolate 1 expressing ampC, ompA, adeB, adeM by agar dilution method; in short: as §1
Acinetobacter baumannii [17] = test: Antimicrobial activity against ISAba1 linked with the blaOXA-51-type beta-lactamase harboring Acinetobacter baumannii zeta clonal group isolate 21 expressing ampC, ompA, adeB, adeM, aacC2, blaSHV-5 by agar dilution method; in short: as §1
Acinetobacter baumannii [18] = test: Antimicrobial activity against ISAba1 linked with the blaOXA-51-type beta-lactamase harboring Acinetobacter baumannii unique clonal group isolate 40 expressing ampC, ompA, adeB, adeM, aadA1, aacA4, aacC2, blaSHV-5 by agar dilution method; in short: as §1
Acinetobacter baumannii [19] = test: Antimicrobial activity against Acinetobacter baumannii alpha clonal group isolate 2 expressing ampC, ompA, adeB, adeM, aacC1, aadA1 by agar dilution method; in short: as §1
Acinetobacter baumannii [20] = test: Antimicrobial activity against ISAba1 linked with the blaOXA-51-type beta-lactamase harboring Acinetobacter baumannii lambda clonal group isolate 30 expressing ampC, ompA, adeB, adeM, aadB, aadA1 by agar dilution method; in short: as §1
Acinetobacter baumannii [21] = test: Antimicrobial activity against ISAba1 linked with the blaOXA-51-type beta-lactamase harboring Acinetobacter baumannii zeta clonal group isolate 22 expressing ampC, ompA, adeB, adeM, aadA1, aacA4, aacC2, blaSHV-5 by agar dilution method; in short: as §1
Acinetobacter baumannii [22] = test: Antimicrobial activity against Acinetobacter baumannii alpha clonal group isolate 3 expressing ampC, ompA, adeB, adeM, aacC1, aadA1 by agar dilution method; in short: as §1
Acinetobacter baumannii [23] = test: Antimicrobial activity against ISAba1 linked with the blaOXA-51-type beta-lactamase harboring Acinetobacter baumannii beta clonal group isolate 13 expressing ompA, adeB, adeM, aacA4, blaSHV-5 by agar dilution method; in short: as §1
Acinetobacter baumannii [24] = test: Antimicrobial activity against ISAba1 linked with the blaOXA-51-type beta-lactamase harboring Acinetobacter baumannii zeta clonal group isolate 25 expressing ampC, ompA, adeB, adeM, aadA1, aacA4, aacC2, blaSHV-5 by agar dilution method; in short: as §1
Acinetobacter baumannii [25] = test: Antimicrobial activity against ISAba1 linked with the blaOXA-51-type beta-lactamase harboring Acinetobacter baumannii beta clonal group isolate 16 expressing ompA, adeB, adeM, aacA4, blaSHV-5 by agar dilution method; in short: as §1
Acinetobacter baumannii [26] = test: Antimicrobial activity against ISAba1 linked with the blaOXA-51-type beta-lactamase harboring Acinetobacter baumannii zeta clonal group isolate 26 expressing ampC, ompA, adeB, adeM, aadA1, aacA4, aacC2, blaSHV-5 by agar dilution method; in short: as §1
Acinetobacter baumannii [27] = test: Antimicrobial activity against ISAba1 linked with the blaOXA-51-type beta-lactamase harboring Acinetobacter baumannii zeta clonal group isolate 23 expressing ampC, ompA, adeB, adeM, aadA1, aacA4, aacC2, aphA6 by agar dilution method; in short: as §1
Acinetobacter baumannii [28] = test: Antimicrobial activity against Acinetobacter baumannii nu clonal group isolate 32 expressing ampC, ompA, adeB, adeM, aadB, aadA2 by agar dilution method; in short: as §2
Acinetobacter baumannii [29] = test: Antimicrobial activity against Acinetobacter baumannii nu clonal group isolate 31 expressing ampC, ompA, adeB, adeM, aadB, aadA2 by agar dilution method; in short: as §2
Acinetobacter baumannii [30] = test: Antimicrobial activity against ISAba1 linked with the blaOXA-51-type beta-lactamase harboring Acinetobacter baumannii beta clonal group isolate 11 expressing ompA, adeB, adeM, blaSHV-5 by agar dilution method; in short: as §1
Acinetobacter baumannii [31] = test: Antimicrobial activity against ISAba1 linked with the blaOXA-51-type beta-lactamase harboring Acinetobacter baumannii beta clonal group isolate 9 expressing ampC, ompA, adeB, adeM by agar dilution method; in short: as §1
Acinetobacter baumannii [32] = test: Antimicrobial activity against ISAba1 linked with the blaOXA-51-type beta-lactamase harboring Acinetobacter baumannii beta clonal group isolate 15 expressing ompA, adeB, adeM, aacA4, blaSHV-5 by agar dilution method; in short: as §1
Acinetobacter baumannii [33] = test: Antimicrobial activity against Acinetobacter baumannii eta clonal group isolate 35 expressing ampC, ompA, adeB, adeM by agar dilution method; in short: as §1
Acinetobacter baumannii [34] = test: Antimicrobial activity against ISAba1 linked with the blaOXA-51-type beta-lactamase harboring Acinetobacter baumannii alpha clonal group isolate 6 expressing ampC, ompA, adeB, adeM, aacC1, aadA1 by agar dilution method; in short: as §1
Acinetobacter baumannii [35] = test: Antimicrobial activity against Acinetobacter baumannii unique clonal group isolate 37 expressing ampC, ompA, adeB, adeM by agar dilution method; in short: as §1
Acinetobacter baumannii [36] = test: Antimicrobial activity against Acinetobacter baumannii unique clonal group isolate 38 expressing ampC, ompA, adeB, adeM by agar dilution method; in short: as §2
Acinetobacter baumannii [37] = test: Antimicrobial activity against ISAba1 linked with the blaOXA-51-type beta-lactamase harboring Acinetobacter baumannii lambda clonal group isolate 28 expressing ampC, ompA, adeM, aadB, aadA1 by agar dilution method; in short: as §1
Acinetobacter baumannii [38] = test: Antimicrobial activity against ISAba1 linked with the blaOXA-51-type beta-lactamase harboring Acinetobacter baumannii beta clonal group isolate 12 expressing ompA, adeB, adeM, aacA4, aacC2, blaSHV-5 by agar dilution method; in short: as §1
Acinetobacter baumannii [39] = test: Antimicrobial activity against ISAba1 linked with the blaOXA-51-type beta-lactamase harboring Acinetobacter baumannii alpha clonal group isolate 8 expressing ampC, ompA, adeB, adeM, aacC1, aadA1 by agar dilution method; in short: as §1
Acinetobacter baumannii [40] = test: Antimicrobial activity against Acinetobacter baumannii alpha clonal group isolate 4 expressing ampC, ompA, adeB, adeM, aacC1, aadA1 by agar dilution method; in short: as §1

## NC[C@H]1O[C@H](O[C@H]2[C@H](O)[C@@H](O[C@H]3O[C@H](CO)[C@@H](O)[C@H](N)[C@H]3O)[C@H](N)C[C@@H]2N)[C@H](N)C[C@@H]1O [TOBRAMYCIN]
Acinetobacter baumannii [1]
  MIC: 4 µg/mL (≈ 8.56 µM)
Acinetobacter baumannii [2]
  MIC: > 32 µg/mL
Acinetobacter baumannii [3]
  MIC: 4 µg/mL (≈ 8.56 µM)
Acinetobacter baumannii [4]
  MIC: 0.5 µg/mL (≈ 1.07 µM)
Acinetobacter baumannii [5]
  MIC: 0.5 µg/mL (≈ 1.07 µM)
Acinetobacter baumannii [6]
  MIC: 16 µg/mL (≈ 34.2 µM)
Acinetobacter baumannii [7]
  MIC: 1 µg/mL (≈ 2.14 µM)
Acinetobacter baumannii [8]
  MIC: > 32 µg/mL
Acinetobacter baumannii [9]
  MIC: 1 µg/mL (≈ 2.14 µM)
Acinetobacter baumannii [10]
  MIC: > 32 µg/mL
Acinetobacter baumannii [11]
  MIC: < 0.25 µg/mL
Acinetobacter baumannii [12]
  MIC: 1 µg/mL (≈ 2.14 µM)
Acinetobacter baumannii [13]
  MIC: 0.5 µg/mL (≈ 1.07 µM)
Acinetobacter baumannii [14]
  MIC: > 32 µg/mL
Acinetobacter baumannii [15]
  MIC: 16 µg/mL (≈ 34.2 µM)
Acinetobacter baumannii [16]
  MIC: < 0.25 µg/mL
Acinetobacter baumannii [17]
  MIC: 4 µg/mL (≈ 8.56 µM)
Acinetobacter baumannii [18]
  MIC: > 32 µg/mL
Acinetobacter baumannii [19]
  MIC: 0.5 µg/mL (≈ 1.07 µM)
Acinetobacter baumannii [20]
  MIC: > 32 µg/mL
Acinetobacter baumannii [21]
  MIC: > 32 µg/mL
Acinetobacter baumannii [22]
  MIC: 0.5 µg/mL (≈ 1.07 µM)
Acinetobacter baumannii [23]
  MIC: > 32 µg/mL
Acinetobacter baumannii [24]
  MIC: > 32 µg/mL
Acinetobacter baumannii [25]
  MIC: > 32 µg/mL
Acinetobacter baumannii [26]
  MIC: > 32 µg/mL
Acinetobacter baumannii [27]
  MIC: > 32 µg/mL
Acinetobacter baumannii [28]
  MIC: > 32 µg/mL
Acinetobacter baumannii [29]
  MIC: > 32 µg/mL
Acinetobacter baumannii [30]
  MIC: 0.5 µg/mL (≈ 1.07 µM)
Acinetobacter baumannii [31]
  MIC: 2 µg/mL (≈ 4.28 µM)
Acinetobacter baumannii [32]
  MIC: > 32 µg/mL
Acinetobacter baumannii [33]
  MIC: 1 µg/mL (≈ 2.14 µM)
Acinetobacter baumannii [34]
  MIC: < 0.25 µg/mL
Acinetobacter baumannii [35]
  MIC: 2 µg/mL (≈ 4.28 µM)
Acinetobacter baumannii [36]
  MIC: < 0.25 µg/mL
Acinetobacter baumannii [37]
  MIC: 16 µg/mL (≈ 34.2 µM)
Acinetobacter baumannii [38]
  MIC: > 32 µg/mL
Acinetobacter baumannii [39]
  MIC: 1 µg/mL (≈ 2.14 µM)
Acinetobacter baumannii [40]
  MIC: 0.5 µg/mL (≈ 1.07 µM)
